From PubChem
Only some compounds are listed: those with a hit (about 1.3% of all), similar ones and a draw of the others.
NS3 helicase inh: inhibitors of HCV NS3 helicase, primary screen, biochemical, Cy5 molecular beacon fluorescence; NS3 helicase DNA unwinding; 0.56% of 290,000 active; AID 1800, 2009; inhibition, % at 10.9 µM;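 active = inhibition above the mean of all tested compounds plus 3 SD, set per campaign, cut at about 35% in these data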
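Test system: hepatitis C virus NS3 helicase domain fragment enzyme. Also added: annealed dual-labelled DNA beacon duplex, ATP-started. Timing: 60 min unwinding reaction at 25 °C after ATP addition. Technique: Cy5 fluorescence. Measure: % inhibition of unwinding.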
Lipid droplet: inhibitors of hepatocyte lipid droplet formation, primary screen, imaging, high-throughput imaging, BODIPY stain. inhibition, % at 6.5 µM. 0.4% of 240,000 active. AML12 mouse hepatocytes, oleate lipid droplets;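 active = lipid droplet intensity inhibited by at least 50%, with more than 500 cells counted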
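Assay system: AML12 mouse liver cells | Compound dosing: One dose, 6.5 µM compound | Read-out basis: Droplet intensity reduction, % inhibition | Measured by: Fluorescence imaging, 20x objective, two fields per well | Schedule: Overnight treatment with compound plus oleate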
core dimer inh: inhibitors of HCV core protein dimerization, primary screen, biochemical, TR-FRET, high-throughput; inhibition, % at 5 µM; TR-FRET GST/Flag-core106 dimerization, 1536-well; AID 1899, 2009; 0.33% of 300,000 active;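 active = inhibition above the mean of all tested compounds plus 3 SD, set per screening campaign, cut at about 45% in these data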
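System: GST/Flag-tagged HCV core106 proteins. Incubation: compound-protein-antibody incubation 4 h at 22.5 °C. Technique: HTRF with 340 nm excitation, 617/671 nm emission. Medium: KF-containing HEPES buffer, pH 7.45, DTT, CHAPS, BSA. Read-out: inhibition (%) from 671 over 617 nm ratio. Also added: Eu(K)-anti-GST 90 ng/mL plus XL665-anti-Flag 1 µg/mL.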
TbMetRS inhib: T. brucei MetRS inhibitors, primary screen, biochemical, luminescence. 0.4% of 360,000 active. inhibition, % at 11.9 µM. AID 624268, 2012. methionyl-tRNA synthetase (Trypanosoma brucei brucei). purified T. brucei MetRS, ATP depletion, Kinase-Glo luminescence;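 active = inhibition above a per-plate cutoff of the control wells' mean inhibition plus 3 SD, cut at about 5.5% in these data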
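technique = Kinase-Glo luminescence, ATP depletion format | system = purified MetRS (methionyl-tRNA synthetase) enzyme from Trypanosoma brucei | timing = 15 min preincubation, 2 h reaction, all 25 °C | evaluation = percent inhibition versus plate control medians | dosing = single dose, 11.9 µM final nominal, 0.9% final DMSO | also added = substrates ATP, L-methionine and bulk Escherichia coli tRNA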
A number is an active result; – = inactive; · = not tested or not shown.

SMILES	NS3 helicase inh	Lipid droplet	core dimer inh	TbMetRS inhib
CCCS(=O)(=O)NC(=O)C1(C)CCCN(C(=O)c2ccc(OC)cc2)C1 (stereo not drawn)	·	·	·	–
COc1ccc(NC(=O)CSc2nc3ccccc3nc2N2CCCC2)c(OC)c1	–	–	–	–
Cc1cccc(NC(=S)/N=C(\N)Nc2nc(C)c3ccc(C)cc3n2)c1	–	·	48	–
COC(=O)C1(C(=O)OC)C[C@H](c2ccc(OC)cc2)N(Cc2ccccc2OC)[C@@H]1c1ccc(OC)cc1	·	·	·	–
O=C(NN1C(=O)C2CC=C(Cl)CC2C1=O)c1ccncc1 (stereo not drawn)	–	–	48.1	–
O=C(COC(=O)c1cc(-c2cccs2)nc2ccccc12)NCc1ccco1	–	·	63	–
CC(C)C/C=C1\CCc2c([nH]c3ccccc23)C1=O	–	–	–	–
CCc1cc(=O)oc2cc(C)cc(OCC(=O)NC3CC3)c12	–	–	–	–
CCOc1ccc(OCCCC(=O)Nc2nc3ccccc3[nH]2)cc1	–	–	–	–
COCCN(C(=O)C(C)C)c1nnc(-c2ccc(C)cc2)s1	–	·	–	–
CCCn1c(=O)c2c(C(=O)OCC)cc(-c3ccco3)nc2n(CCC)c1=O	–	–	·	–
Cc1ccc([N+](=O)[O-])cc1N	–	–	–	–
CCCCNS(=O)(=O)c1ccc(NC(=O)c2c(-c3ccccc3Cl)noc2C)cc1	–	–	–	–
Cc1cccc(NC(=O)CSc2nc3ccccc3nc2N2CCCCC2)c1	–	–	–	–
CCN1CC2([N+](=O)[O-])C=CC(=O)C([N+](=O)[O-])(C1)C2CC(=O)c1ccccc1 (stereo not drawn)	–	–	54	–
O=C(COC(=O)c1ccccc1)NCc1ccco1	–	·	–	–
O=C(Cc1ccc(F)cc1)Nc1cc(S(=O)(=O)N2CCOCC2)ccc1N1CCCCC1	·	·	·	–
COC(=O)C[C@@H]1CC[C@H](NS(=O)(=O)c2cccc(F)c2)[C@@H](CO)O1	·	·	·	–
CCc1cccc(C)c1NC(=O)CSc1nc2ccc(N3C(=O)c4ccccc4C3=O)cc2s1	–	·	47	–
CC(C)(C)NC(=O)COC(=O)c1c2c(nc3ccccc13)CCC2	–	–	53	–
COc1ccccc1CNC(=O)c1ccc2nc3[nH]c4ccccc4c3nc2c1	–	73	–	–
COC(=O)c1c(NC(=O)COC(=O)c2ccc(NC(=O)CC#N)cc2)sc2c1CCCCC2	–	–	62	–
CSc1ccc(C2C(C#N)=C(N)Oc3c2ccc(=O)c2c(C)oc(C)c32)cc1 (stereo not drawn)	–	–	77.9	–
CCOC(=O)/C=C/c1cccc(C)c1O	·	·	·	–
CCC1=NN2C(=N)/C(=C\c3ccc(SCc4ccco4)o3)C(=O)N=C2S1	–	·	–	–
SMILES	NS3 helicase inh	Lipid droplet	core dimer inh	TbMetRS inhib
CCc1ccc(OCC(=O)N/N=C\c2ccco2)c([N+](=O)[O-])c1	–	–	53.9	–
O=C(Cn1cnc([N+](=O)[O-])c1)Nc1cc(Oc2ccc(Cl)cc2Cl)cc([N+](=O)[O-])c1	–	–	–	78
Cc1noc(C)c1S(=O)(=O)N(CC(=O)NCc1ccccc1)c1ccc(C(C)C)cc1	–	–	–	–
COC(=O)c1c(C)oc2ccc(N(C(=O)Oc3ccccc3)S(=O)(=O)c3ccc(Cl)c([N+](=O)[O-])c3)cc12	–	–	64	–
C=CCn1c(O)c(N=NC(=O)CNC(=O)/C=C/c2ccco2)c2ccccc21	–	–	49	–
O=C(Nc1ccc(Nc2ccncc2)cc1)c1ccc(Nc2ccnc3ccc([N+](=O)[O-])cc23)cc1[N+](=O)[O-]	–	–	62.3	–
NC(=O)N/N=C/c1ccc(N2CCOCC2)s1	–	–	–	–
O=C1/C(=C\c2ccc(Br)o2)SC(=Nc2ccccc2)N1c1ccccc1	–	·	59	–
CC1(C)C(=O)Nc2ccccc2N1C(=O)COc1ccc(S(=O)(=O)N2CCOCC2)cc1Cl	–	·	65	–
CCCCCCC(=O)Nc1nc(C)c(-c2csc(Nc3cc(OC)ccc3OC)n2)s1	–	·	–	–
O=C(N/N=C/C=C/c1ccc([N+](=O)[O-])cc1)c1cccs1	–	·	48.9	–
O=C(Cn1cc(C(F)(F)F)cc(Cl)c1=O)NCc1ccccc1	–	–	–	–
COc1ccc([N+](=O)[O-])cc1NC(=O)CSc1nccc(C)n1	–	–	51	–
Cc1ccc(NC(=O)COC(=O)C2CCC2)cc1S(=O)(=O)N1CCCCC1	·	·	–	–
O=C1Nc2cc(C(=O)N3CCOCC3)ccc2S/C1=C/c1ccccc1F	·	·	·	–
O=C(COC(=O)c1ccc2c(c1)C(=O)N(Cc1ccncc1)C2=O)Nc1ccccc1[N+](=O)[O-]	–	–	54	–
CC(C)C[C@H]1CN([C@@H](CC(C)C)CN2CCC[C@H]2CN2C(=O)C(=O)NC[C@@H]2Cc2ccc(O)cc2)C(=O)C(=O)N1CC1CCCCCC1	·	·	·	–
O=C(COc1cccc([N+](=O)[O-])c1)N/N=C/c1ccco1	–	–	–	–
COc1ccc(NC(=O)C2Cc3c(-c4ccc(Cl)cc4)ccnc3O2)cn1 (stereo not drawn)	·	·	·	–
CCN(c1ccc(OC)cc1)S(=O)(=O)c1nnc(NC(=O)COc2ccc(C)cc2)s1	–	–	56	–
COc1ccc(CN2C(=O)CSCC2(C)C(=O)NCc2ccccc2)cc1 (stereo not drawn)	·	·	·	–
O=C(C[C@H]1C(=O)N(CCc2ccccc2)C[C@@H]1Cc1ccccc1)Nc1ccc(Br)cc1	·	·	·	–
Cc1ccccc1-c1cc(C(=O)N2CCCC2)c2ccccc2n1	–	–	53	–
COc1cc(/C=C2/CCC/C(=C\c3cc(O)c(OC)c(Cl)c3)C2=O)cc(Cl)c1O	–	·	50	–
Cc1cccc(N2CCN(C(=O)c3ccc(N4CCCC4=O)cc3)CC2C)c1 (stereo not drawn)	–	·	–	–
SMILES	NS3 helicase inh	Lipid droplet	core dimer inh	TbMetRS inhib
COCCNC(=O)CSc1nc(-c2ccccc2)cs1	–	·	–	–
COc1ccccc1CNC(=O)COC(=O)c1cc(C)nc2ccccc12	·	·	·	–
CCOc1ccc(N=C2SC(C(=O)Nc3ccccc3C#N)C(N)=C2C(=O)Nc2ccc(Cl)cc2)cc1 (stereo not drawn)	–	–	55	–
COc1ccccc1CNC(=O)COC(=O)c1cc(-c2ccco2)nc2ccccc12	–	–	69	–
CCOc1cccc(=O)c2c(C)n(Cc3ccccc3)c(C)c12	–	–	50	–
O=C1C2CC=C(Cl)CC2C(=O)N1CN(Cc1ccco1)CN1C(=O)C2CC=C(Cl)CC2C1=O (stereo not drawn)	–	·	80	–
CC1=C(C(=O)N(C)C)CC(CC(=O)NCC2CCCCC2)C(=O)N1Cc1ccc(F)cc1 (stereo not drawn)	·	·	·	–
CCC(C)Sc1nc2c(c(=O)[nH]1)C(c1cccs1)C1=C(CCCC1=O)N2 (stereo not drawn)	–	–	57	–
C#CCOC(=O)CCCNc1ccc([N+](=O)[O-])cc1[N+](=O)[O-]	–	·	48	–
